Screens: PubChem BioAssay, several laboratories
Compounds with a hit are over-represented: about 1.4% of the library has one in this group of screens.
Vif imaging = HIV Vif inhibition; HEK293T cells, Vif self-association by quenched fluorescence, imaging, 24 h; inhibition, % at 7.49 µM; actives 0.35% (n = 340,000); AID 602346; in the data active = inhibition above about 50%, passing the limit was not always enough
CASP6 VEID inh = inhibitors of human caspase-6; actives 0.53% (n = 350,000); inhibition, % at 12.5 µM; P55212; purified caspase-6, Z-VEID-R110 cleavage fluorescence; AID 686996;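 active = mean inhibition across replicates at least about 35%, with every replicate also reaching that limit, limit read from the data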
Target sequence (P55212 24-179 limits assumed): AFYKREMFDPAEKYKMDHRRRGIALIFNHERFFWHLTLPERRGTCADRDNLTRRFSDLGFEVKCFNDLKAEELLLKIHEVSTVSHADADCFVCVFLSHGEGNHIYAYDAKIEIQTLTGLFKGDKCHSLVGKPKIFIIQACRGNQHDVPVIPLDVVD
Target sequence (P55212 194-293 limits assumed): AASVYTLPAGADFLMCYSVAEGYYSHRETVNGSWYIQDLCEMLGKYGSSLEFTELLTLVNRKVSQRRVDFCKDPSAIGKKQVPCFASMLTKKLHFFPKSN
T cell HTS = T cell immune modulators affecting CD8 T cell-vesicle binding; 2C CD8+ T cell-vesicle binding, flow cytometry; hits give low values; response (vesicle binding), % at 7 µM; actives 0.068% (n = 330,000); AID 2052;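 active = response, share of CD8 T cells binding vesicles, and their 90th percentile fluorescence all below set limits, cut at about 80% in these data, passing the limit was not always enough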;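 note: values below 100% mean blocked vesicle binding to the CD8+ T cells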
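material = purified 2C TCR transgenic mouse naive CD8+ T cells | controls = Unloaded micro-vesicles (low), QL9 vesicles with 0.7% DMSO (high) | detection = cytometric PE anti-B7-1 and Alexa647 anti-CD8 signals after 1% paraformaldehyde fixation | incubation = binding step 1.5 h, 37 °C, antibody labelling 20 min, ice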
Myeloid diff 2 = compounds promoting myeloid differentiation; ER-HoxA9 myeloid progenitors, lysozyme-GFP differentiation, flow cytometry; calls only at 10 µM; actives 1% (n = 360,000); AID 624256;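 active = normalized GFP-positive differentiation at or above the plate's own cutoff, the solvent-only control mean plus 3 SD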;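 note: cells exposed to compound for four days before flow analysis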
Myeloid diff CP1 = compounds promoting myeloid differentiation. calls only. AID 651706. ER-HoxA9 myeloid progenitors, GFP/Mac1 double-positive flow. shares compounds with Myeloid diff 2. actives 2% (n = 2,300);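 active = share of green or green-and-red cells above 9 and 9% in run 1 or 4 and 3% in run 2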
GFP autofluor = counter-screen for myeloid differentiation promoters: compound fluorescence. shares compounds with Myeloid diff 2. ER-HoxA9 myeloid progenitors, no estrogen, GFP autofluorescence flow cytometry; vehicle wells 0%, positive control 100%. fluorescence response, % (concentration not given with the values). actives 7.4% (n = 2,300). AID 651707;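 active = over 5% cells positive for green fluorescent reporter, or over 2% positive for both it and APC stain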
Numbers stand for hits; n = inactive; x = no result given; + = active, no number.

SMILES	Vif imaging	CASP6 VEID inh	T cell HTS	Myeloid diff 2	Myeloid diff CP1	GFP autofluor
Cc1ccc(NC(=O)Nc2cccc(C)n2)cc1	n	n	n	n	x	x
COc1ccc(C(=O)N2CCc3cc(OC)c(OC)cc3C2c2ccc(OC)c(OC)c2)cc1 (centres undefined)	n	n	n	n	n	n
CCn1c(COc2ccccc2)nnc1SCC(=O)C(C)(C)C	n	x	n	+	n	n
CCCNC(=O)N1[C@H](CO)[C@H](c2ccc(C3=CCCCC3)cc2)[C@H]1CNC(C)C	x	n	x	x	x	x
COc1cccc(C#Cc2ccc3c(c2)[C@H]2[C@H](CCN2C(C)=O)[C@H](CO)N3)c1	x	n	x	x	x	x
O=C1/C(=C\c2ccco2)CCC/C1=C\c1ccco1	n	74	n	+	n	37
O=C(O)c1ccccc1-c1ccc(/C=c2\sc3nc4cc(Br)cnc4n3c2=O)o1	x	x	n	n	x	x
CC=Cc1ccc2n(c1=O)C[C@H]1[C@H](CO)[C@@H](C(=O)NCCC)N(CC3CCOCC3)[C@@H]21 (mixture of isomers)	x	n	x	x	x	x
O=C1c2ccccc2NC(c2ccccc2)N1Cc1ccco1 (centres undefined)	n	x	n	n	x	x
COc1ccc(-c2nc(SCC(=O)N(CC(C)C)c3c(N)n(Cc4ccccc4)c(=O)[nH]c3=O)n[nH]2)cc1	n	n	n	n	x	x
CC(C)NC(=O)N(C)C[C@H]1OCCCC[C@@H](C)Oc2ccc(N(C)C)cc2C(=O)N([C@H](C)CO)C[C@H]1C	x	n	x	x	x	x
COc1ccc(NS(=O)(=O)c2cc(NC(=O)c3sccc3C)ccc2N2CCOCC2)cc1	x	n	n	+	n	n
COc1ccc(Br)c(C(=O)Nc2cccc(S(=O)(=O)N3CCOCC3)c2)c1	n	n	n	n	x	x
Cc1noc(C)c1S(=O)(=O)Nc1ccc2c(c1)C(=O)N([C@@H](C)CO)C[C@H](C)[C@@H](CN(C)S(=O)(=O)c1cn(C)cn1)OCCCC[C@H](C)O2	x	n	x	x	x	x
O=C(NCc1ccco1)C1CCN(C(=O)c2cc3sccc3n2Cc2ccc(F)cc2)CC1	n	n	n	n	x	x
CC(C)NC(=O)N[C@@H]1C[C@@H]2O[C@H](CO)CC[C@@H]2O[C@@H]1CCc1ccc(-c2ccc(F)cc2)cc1	x	n	x	x	x	x
Cc1ccc(/C(O)=C/c2nc3cc(C)ccc3oc2=O)cc1	n	n	n	n	x	x
CCOc1cc(CNc2ccccc2)cc(Br)c1OCC(=O)NC(C)(C)C	n	x	n	n	x	x
COc1ccc(NC(=O)Nc2ccc3c(c2)[C@@H]2C[C@@H](CC(=O)NCCc4ccccc4)O[C@H](CO)[C@@H]2O3)cc1	x	n	x	x	x	x
CC(=O)N1c2c(cc(Br)cc2S(=O)(=O)N2CCCCC2)CC1C (centres undefined)	n	n	n	n	x	x
COc1ccc(C)cc1NC(=O)CN1C(=O)C2CC=CCC2C1=O (centres undefined)	n	n	n	n	x	x
O=C(C[C@@H]1CC[C@H]2[C@@H](COC[C@@H](O)CN2Cc2ccc(Oc3ccccc3)cc2)O1)Nc1nccs1	x	n	x	x	x	x
C[C@H](CO)N1C[C@H](C)[C@@H](CN(C)S(=O)(=O)c2ccc(F)cc2)Oc2ccc(NC(=O)c3ccncc3)cc2CC1=O	x	n	x	x	x	x
O=C(NCc1ccncc1)c1ccc(Oc2ccccc2)cc1	n	n	n	n	x	x
COc1ccccc1NS(=O)(=O)c1cc(NC(=O)c2sccc2C)ccc1N1CCOCC1	n	n	n	n	x	x
SMILES	Vif imaging	CASP6 VEID inh	T cell HTS	Myeloid diff 2	Myeloid diff CP1	GFP autofluor
COCC(=O)N[C@@H]1C=C[C@H](CC(=O)NCc2ccccc2OC)O[C@@H]1CO	x	n	x	x	x	x
CCOc1ccccc1CSc1nc2ccccc2[nH]1	x	x	n	n	n	n
CCCC(=O)Nc1ccc2c(c1)OC[C@H](C)N(Cc1ccccc1F)C[C@H](C)[C@@H](OC)CN(C)C2=O	x	n	x	x	x	x
C[n+]1c2n(c3ccccc31)N=C(c1cc(C(C)(C)C)c(O)c(C(C)(C)C)c1)CS2	n	n	n	+	n	n
Cc1cc(C)cc(N2C(N)=NC(N)=NC2c2ccccc2F)c1 (centres undefined)	n	n	n	n	n	n
CC(=O)C1C(c2ccc(F)c(F)c2)NC(=O)NC1(O)C(F)(F)F (centres undefined)	n	x	x	n	n	n
CCCCn1c(N)c(N(CC(C)C)C(=O)Cc2ccc(S(=O)(=O)N3CCOCC3)s2)c(=O)[nH]c1=O	n	n	x	+	+	n
CC(C)C#Cc1ccc2c(c1)O[C@H](CN(C)C(=O)c1cccc(F)c1)[C@@H](C)CN([C@H](C)CO)S2(=O)=O	x	n	x	x	x	x
Nc1cccn2c(-c3ccc(Cl)cc3)cnc12	n	n	n	+	n	n
CO[C@H]1CN(C)C(=O)c2cc(NS(=O)(=O)c3ccccc3)ccc2OC[C@@H](C)N(Cc2nccs2)C[C@H]1C	x	n	x	x	x	x
